Assay results as given in ChEMBL document CHEMBL3351359, “Design and synthesis of novel 2,4-diaryl-5H-indeno[1,2-b]pyridine derivatives, and their evaluation of topoisomerase inhibitory activity and cytotoxicity” (Bioorg Med Chem, 2015).

Experiments:
MCF7 = test: Cytotoxicity against human MCF7 cells after 2 days by CCK-8 assay; format: functional, cell-based; conditions: MCF7, 48 h
Outline: (§1)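 Cells seeded at 2~4 × 10^4 per well, grown overnight in medium with 10% FBS at 37 °C, 5% CO2. On day 2, after 4 h FBS starvation, medium replaced with medium containing graded compound concentrations. On day 4, CCK-8 added for 4 h, then absorbance read at 450 nm. IC50 from four-parameter logistic fit. Mean ± S.D. of three experiments, each run in triplicate.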

HeLa = test: Cytotoxicity against human HeLa cells after 2 days by CCK-8 assay; format: functional, cell-based; conditions: 48 h; outline: as §1
[1] = Cytotoxicity against human HCT15 cells after 2 days by CCK-8 assay; format: functional, cell-based; conditions: HCT-15, 48 h; outline: as §1
[2] = biological target: T1, DNA topoisomerase 1 (Homo sapiens) (UniProt P11387); test: Inhibition of human recombinant topoisomerase-1 assessed as conversion of super-coiled plasmid DNA pBR322 to relaxed DNA at 100 uM after 30 mins by ethidium bromide staining-based agarose gel electrophoresis relative to camptothecin
T1 sequence (whole entry): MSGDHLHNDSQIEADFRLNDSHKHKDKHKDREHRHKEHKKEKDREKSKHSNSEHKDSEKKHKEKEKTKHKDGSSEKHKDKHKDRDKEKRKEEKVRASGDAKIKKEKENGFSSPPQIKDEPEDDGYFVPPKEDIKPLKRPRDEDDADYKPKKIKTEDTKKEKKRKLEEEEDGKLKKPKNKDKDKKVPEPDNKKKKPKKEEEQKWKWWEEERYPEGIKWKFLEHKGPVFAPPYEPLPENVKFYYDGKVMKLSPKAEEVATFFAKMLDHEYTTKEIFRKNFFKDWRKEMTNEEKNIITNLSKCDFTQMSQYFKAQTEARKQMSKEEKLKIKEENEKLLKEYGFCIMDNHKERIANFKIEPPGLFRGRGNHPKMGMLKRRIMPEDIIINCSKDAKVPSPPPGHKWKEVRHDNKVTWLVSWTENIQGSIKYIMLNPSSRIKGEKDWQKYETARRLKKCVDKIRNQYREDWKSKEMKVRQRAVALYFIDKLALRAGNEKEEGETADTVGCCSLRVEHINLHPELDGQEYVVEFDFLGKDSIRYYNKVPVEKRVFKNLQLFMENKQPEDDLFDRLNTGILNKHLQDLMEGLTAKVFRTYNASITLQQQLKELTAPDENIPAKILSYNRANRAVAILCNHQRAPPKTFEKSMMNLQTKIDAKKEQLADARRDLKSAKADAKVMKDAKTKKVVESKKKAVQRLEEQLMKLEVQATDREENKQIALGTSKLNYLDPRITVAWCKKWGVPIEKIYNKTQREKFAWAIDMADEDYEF

[3] = biological target: DNA topoisomerase 2-alpha (Homo sapiens) (UniProt P11388); test: Inhibition of human recombinant topoisomerase-2 alpha assessed as conversion of super-coiled plasmid DNA pBR322 to relaxed DNA at 100 uM after 30 mins by ethidium bromide staining-based agarose gel electrophoresis relative to etoposide
[4] = biological target: T1, DNA topoisomerase 1 (Homo sapiens); test: Inhibition of human recombinant topoisomerase-1 assessed as conversion of super-coiled plasmid DNA pBR322 to relaxed DNA at 100 uM after 30 mins by ethidium bromide staining-based agarose gel electrophoresis (reference value: 62.9%)
Outline: (§2)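 Relaxation of supercoiled pBR322 (100 ng) by 0.4 units recombinant human topo I, with or without compound (20 mM DMSO stocks), for 30 min at 37 °C. Buffer: 10 mM Tris-HCl pH 7.9, 150 mM NaCl, 0.1% BSA, 1 mM spermidine, 5% glycerol. Stopped with sarcosyl. Run on 1% agarose in TAE at 15 V for 7 h, stained with ethidium bromide, bands quantified under UV.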

[5] = biological target: DNA topoisomerase 2-alpha (Homo sapiens) (UniProt P11388); test: Inhibition of human recombinant topoisomerase-2 alpha assessed as conversion of super-coiled plasmid DNA pBR322 to relaxed DNA at 100 uM after 30 mins by ethidium bromide staining-based agarose gel electrophoresis (reference value: 87.8%)
Outline: (§3)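 Supercoiled pBR322 (200 ng) incubated with 1 unit human topo IIα, with or without compound, for 30 min at 30 °C. Buffer: 10 mM Tris-HCl pH 7.9, 50 mM NaCl, 5 mM MgCl2, 1 mM EDTA, 1 mM ATP, 15 μg/mL BSA. Stopped with EDTA. Run on 1% agarose in TAE at 25 V for 4 h, stained with ethidium bromide, supercoiled DNA quantified under UV.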

[6] = biological target: DNA topoisomerase 2-alpha (Homo sapiens) (UniProt P11388); test: Inhibition of human recombinant topoisomerase-2 alpha assessed as conversion of super-coiled plasmid DNA pBR322 to relaxed DNA at 20 uM after 30 mins by ethidium bromide staining-based agarose gel electrophoresis (reference value: 46.7%); outline: as §3
DU-145 = test: Cytotoxicity against human DU145 cells after 2 days by CCK-8 assay; format: functional, cell-based; conditions: DU-145, 48 h; outline: as §1
[7] = biological target: T1, DNA topoisomerase 1 (Homo sapiens); test: Inhibition of human recombinant topoisomerase-1 assessed as conversion of super-coiled plasmid DNA pBR322 to relaxed DNA at 100 uM after 30 mins by ethidium bromide staining-based agarose gel electrophoresis (reference value: 45.2%); outline: as §2
[8] = biological target: T1, DNA topoisomerase 1 (Homo sapiens); test: Inhibition of human recombinant topoisomerase-1 assessed as conversion of super-coiled plasmid DNA pBR322 to relaxed DNA at 20 uM after 30 mins by ethidium bromide staining-based agarose gel electrophoresis (reference value: 25.9%); outline: as §2
[9] = biological target: DNA topoisomerase 2-alpha (Homo sapiens) (UniProt P11388); test: Inhibition of human recombinant topoisomerase-2 alpha assessed as conversion of super-coiled plasmid DNA pBR322 to relaxed DNA at 100 uM after 30 mins by ethidium bromide staining-based agarose gel electrophoresis (reference value: 32.4%); outline: as §3
[10] = biological target: T1, DNA topoisomerase 1 (Homo sapiens); test: Inhibition of human recombinant topoisomerase-1 assessed as conversion of super-coiled plasmid DNA pBR322 to relaxed DNA at 100 uM after 30 mins by ethidium bromide staining-based agarose gel electrophoresis (reference value: 51.5%); outline: as §2
[11] = biological target: DNA topoisomerase 2-alpha (Homo sapiens) (UniProt P11388); test: Inhibition of human recombinant topoisomerase-2 alpha assessed as conversion of super-coiled plasmid DNA pBR322 to relaxed DNA at 100 uM after 30 mins by ethidium bromide staining-based agarose gel electrophoresis (reference value: 83.7%); outline: as §3
[12] = biological target: DNA topoisomerase 2-alpha (Homo sapiens) (UniProt P11388); test: Inhibition of human recombinant topoisomerase-2 alpha assessed as conversion of super-coiled plasmid DNA pBR322 to relaxed DNA at 20 uM after 30 mins by ethidium bromide staining-based agarose gel electrophoresis (reference value: 42.1%); outline: as §3

DNA topoisomerase 2-alpha (Homo sapiens), sequence (P11388 whole entry): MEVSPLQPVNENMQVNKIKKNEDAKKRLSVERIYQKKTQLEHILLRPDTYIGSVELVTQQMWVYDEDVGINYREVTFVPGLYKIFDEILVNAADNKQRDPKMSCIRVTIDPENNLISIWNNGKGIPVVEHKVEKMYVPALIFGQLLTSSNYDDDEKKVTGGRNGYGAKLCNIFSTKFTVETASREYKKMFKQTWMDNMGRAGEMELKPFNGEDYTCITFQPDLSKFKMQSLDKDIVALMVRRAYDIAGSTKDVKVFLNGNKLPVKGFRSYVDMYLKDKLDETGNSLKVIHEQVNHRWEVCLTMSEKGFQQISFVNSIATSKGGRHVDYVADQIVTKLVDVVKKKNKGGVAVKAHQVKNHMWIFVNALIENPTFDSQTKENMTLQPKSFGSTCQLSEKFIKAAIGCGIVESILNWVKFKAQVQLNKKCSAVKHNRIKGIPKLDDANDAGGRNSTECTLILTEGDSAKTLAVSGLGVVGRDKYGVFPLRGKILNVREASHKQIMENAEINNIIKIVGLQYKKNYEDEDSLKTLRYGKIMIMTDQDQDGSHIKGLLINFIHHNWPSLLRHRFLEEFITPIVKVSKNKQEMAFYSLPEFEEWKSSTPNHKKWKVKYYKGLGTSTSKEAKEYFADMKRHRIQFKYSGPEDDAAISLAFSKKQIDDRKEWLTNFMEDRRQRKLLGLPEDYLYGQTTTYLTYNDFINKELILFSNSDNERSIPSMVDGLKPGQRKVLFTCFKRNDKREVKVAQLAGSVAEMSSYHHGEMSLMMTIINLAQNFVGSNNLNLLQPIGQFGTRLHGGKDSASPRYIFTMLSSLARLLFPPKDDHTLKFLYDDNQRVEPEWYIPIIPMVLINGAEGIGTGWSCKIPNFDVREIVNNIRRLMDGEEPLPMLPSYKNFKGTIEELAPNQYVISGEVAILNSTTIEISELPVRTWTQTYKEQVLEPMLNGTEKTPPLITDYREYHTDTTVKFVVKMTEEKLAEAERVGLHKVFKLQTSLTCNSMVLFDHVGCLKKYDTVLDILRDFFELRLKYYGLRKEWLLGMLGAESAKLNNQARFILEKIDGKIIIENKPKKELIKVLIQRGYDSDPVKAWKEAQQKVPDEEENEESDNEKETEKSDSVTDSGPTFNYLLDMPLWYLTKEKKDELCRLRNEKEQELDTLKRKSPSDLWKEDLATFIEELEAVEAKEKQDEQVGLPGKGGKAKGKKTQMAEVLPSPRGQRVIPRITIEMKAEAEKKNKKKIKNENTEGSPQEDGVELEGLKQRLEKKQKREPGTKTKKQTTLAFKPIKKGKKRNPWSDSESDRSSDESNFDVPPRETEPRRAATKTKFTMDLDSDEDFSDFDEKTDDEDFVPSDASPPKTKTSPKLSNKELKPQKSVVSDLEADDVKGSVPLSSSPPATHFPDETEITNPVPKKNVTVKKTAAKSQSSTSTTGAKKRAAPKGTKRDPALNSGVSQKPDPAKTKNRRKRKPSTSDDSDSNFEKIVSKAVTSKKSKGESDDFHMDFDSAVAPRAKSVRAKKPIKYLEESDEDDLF

| Ratio [3] | Ratio [2] | Structure (SMILES) | IC50 (MCF7) | IC50 [1] | IC50 (DU-145) | other results |
| --- | --- | --- | --- | --- | --- | --- |
|  |  | COc1cc([C@@H]2c3cc4c(cc3[C@@H](O[C@@H]3O[C@@H]5CO[C@@H](C)O[C@H]5[C@H](O)[C@H]3O)[C@H]3COC(=O)[C@H]23)OCO4)cc(OC)c1O [ETOPOSIDE] | 0.73 µM | 1.1 µM |  | IC50 (HeLa): 1.26 µM |
| 1.24 |  | c1ccc(-c2cc(-c3ccco3)c3oc4ccccc4c3n2)cc1 |  |  |  | fold change (FC) [2]: < 0.2 |
|  |  | COc1cccc2c1C(=O)c1c(O)c3c(c(O)c1C2=O)C[C@@](O)(C(=O)CO)C[C@@H]3O[C@H]1C[C@H](N)[C@H](O)[C@H](C)O1 [DOXORUBICIN] | 0.4 µM | 1.08 µM |  |  |
|  |  | c1ccc(-c2cc(-c3cccs3)nc3c2Cc2ccccc2-3)cc1 | > 50 µM | > 50 µM | > 50 µM | inhibition [4]: 5.8%; inhibition [5]: 56%; inhibition [6]: 0% |
|  |  | c1ccc(-c2cc(-c3cccs3)c3c(n2)-c2ccccc2C3)nc1 | 11 µM | 9.1 µM | 6.7 µM | inhibition [7]: 58.5%; inhibition [8]: 12%; inhibition [9]: 9%; IC50 (HeLa): 20.5 µM |
| 1.11 |  | c1coc(-c2cc(-c3ccco3)c3oc4ccccc4c3n2)c1 |  |  |  | fold change (FC) [2]: 0.6 |
| 1.11 | < 0.2 | c1ccc(-c2cc(-c3ccco3)nc3c2oc2ccccc23)cc1 |  |  |  |  |
|  |  | c1ccc(-c2cc(-c3ccccn3)c3c(n2)-c2ccccc2C3)nc1 |  |  |  | inhibition [7]: 6.2%; inhibition [9]: 10.2% |
| 1.19 | < 0.2 | c1csc(-c2cc(-c3ccoc3)c3c(n2)-c2ccccc2C3)c1 | > 50 µM | 34.6 µM | 37.3 µM | inhibition [10]: 1.7%; inhibition [11]: 100%; inhibition [12]: 66.7%; IC50 (HeLa): > 50 µM |
| 1 | < 0.2 | c1coc(-c2cc(-c3cccs3)c3c(n2)-c2ccccc2C3)c1 | > 50 µM | 23.6 µM | > 50 µM | inhibition [10]: 2%; inhibition [11]: 83.9%; inhibition [12]: 79.6%; IC50 (HeLa): > 50 µM |
| 1.19 | < 0.2 | c1coc(-c2cc(-c3ccsc3)c3c(n2)-c2ccccc2C3)c1 | > 50 µM | > 50 µM | > 50 µM | inhibition [10]: 0%; inhibition [11]: 100%; inhibition [12]: 93%; IC50 (HeLa): > 50 µM |
| 0.89 | 1.2 | c1coc(-c2cc(-c3ccoc3)c3c(n2)-c2ccccc2OC3)c1 |  |  |  |  |
| 1 | < 0.2 | c1coc(-c2cc(-c3ccsc3)nc3c2Cc2ccccc2-3)c1 | > 50 µM | 31.6 µM | > 50 µM | inhibition [10]: 2.8%; inhibition [11]: 84.1%; inhibition [12]: 68.5%; IC50 (HeLa): > 50 µM |
|  |  | c1ccc(-c2cc(-c3cccs3)nc3c2Cc2ccccc2-3)nc1 | 43.3 µM | 9.63 µM | > 50 µM | inhibition [4]: 4.5%; inhibition [5]: 18.1% |
|  |  | c1csc(-c2cc(-c3ccsc3)nc3c2Cc2ccccc2-3)c1 | > 50 µM | > 50 µM | > 50 µM | inhibition [4]: 4.1%; inhibition [5]: 17.8% |
| < 0.2 | 1.58 | c1ccc(-c2cc(-c3cccnc3)nc3c2COc2ccccc2-3)nc1 |  |  |  |  |
|  |  | CC[C@@]1(O)C(=O)OCc2c1cc1n(c2=O)Cc2cc3ccccc3nc2-1 [CAMPTOTHECIN] | 0.08 µM | 0.26 µM | 0.11 µM |  |
| 1.14 | < 0.2 | c1csc(-c2cc(-c3ccsc3)c3c(n2)-c2ccccc2C3)c1 | > 50 µM | > 50 µM | > 50 µM | inhibition [4]: 10.1%; inhibition [5]: 100%; inhibition [6]: 0% |

| Ratio [3] | Ratio [2] | Structure (SMILES) | IC50 (MCF7) | IC50 [1] | IC50 (DU-145) | other results |
| --- | --- | --- | --- | --- | --- | --- |
|  |  | c1ccc(-c2cc(-c3ccsc3)c3c(n2)-c2ccccc2C3)nc1 |  |  |  | inhibition [4]: 1.1%; inhibition [5]: 15% |
| 1.15 | < 0.2 | c1ccc2c(c1)Cc1c(-c3ccoc3)cc(-c3ccsc3)nc1-2 | > 50 µM | 20.6 µM | > 50 µM | inhibition [10]: 1.2%; inhibition [11]: 95.9%; inhibition [12]: 10.9%; IC50 (HeLa): > 50 µM |
|  |  | c1ccc(-c2cc(-c3ccccn3)nc3c2Cc2ccccc2-3)cc1 |  |  |  | inhibition [7]: 0%; inhibition [9]: 12.3% |
| < 0.2 | 0.49 | c1cncc(-c2cc(-c3ccncc3)c3c(n2)-c2ccsc2CC3)c1 |  |  |  |  |
| < 0.2 | 1.15 | c1ccc(-c2cc(-c3cccnc3)c3c(n2)-c2ccsc2CC3)cc1 |  |  |  |  |
| < 0.2 | 1.36 | c1cncc(-c2cc(-c3ccoc3)c3c(n2)-c2ncccc2CC3)c1 |  |  |  |  |
|  |  | c1ccc(-c2cc(-c3ccco3)c3c(n2)-c2ccccc2C3)nc1 |  |  |  | inhibition [7]: 0.6%; inhibition [9]: 17.7% |
| < 0.2 | 1.15 | c1ccc(-c2cc(-c3ccccn3)nc3c2oc2ccccc23)cc1 |  |  |  |  |
| 0.83 | < 0.2 | c1ccc(-c2cc(-c3ccsc3)nc3c2Cc2ccccc2-3)cc1 | > 50 µM | > 50 µM | > 50 µM | inhibition [4]: 0.5%; inhibition [5]: 72.5%; inhibition [6]: 0% |
| 0.9 | 1.42 | c1ccc2c(c1)OCc1c(-c3ccsc3)cc(-c3ccsc3)nc1-2 |  |  |  |  |
| < 0.2 | 0.53 | c1csc(-c2cc(-c3ccoc3)c3c(n2)-c2ccccc2CC3)c1 |  |  |  |  |
| < 0.2 | 0.97 | c1coc(-c2cc(-c3cccs3)nc3c2CCc2ccccc2-3)c1 |  |  |  |  |
|  |  | c1csc(-c2cc(-c3cccs3)c3c(n2)-c2ccccc2C3)c1 | > 50 µM | > 50 µM | > 50 µM | inhibition [4]: 4.7%; inhibition [5]: 9.8% |
| < 0.2 | 1.25 | c1ccc(-c2cc(-c3ccco3)c3c(n2)-c2ncccc2CC3)nc1 |  |  |  |  |
|  |  | c1ccc(-c2cc(-c3ccoc3)c3c(n2)-c2ccccc2C3)nc1 |  |  |  | inhibition [7]: 8.6%; inhibition [9]: 17.5% |
|  |  | c1ccc(-c2cc(-c3ccsc3)nc3c2Cc2ccccc2-3)nc1 | > 50 µM | > 50 µM | > 50 µM | inhibition [4]: 3.5%; inhibition [5]: 3.2% |
| 1.13 | 1.67 | c1ccc(-c2cc(-c3ccsc3)nc3c2COc2ccccc2-3)cc1 |  |  |  |  |
